Results reported in ChEMBL document CHEMBL2034888, “Synthesis, anticonvulsant activity, and neuropathic pain-attenuating activity of N-benzyl 2-amino-2-(hetero)aromatic acetamides” (Bioorg Med Chem, 2012).

Key:
[1] = system: Mus musculus; experiment: Anticonvulsant activity in ip dosed albino CF-1 mouse assessed as protection against maximal electroshock-induced seizure; type: functional; settings: albino CF-1, ip
[2] = Neurotoxicity in ip dosed albino CF-1 mouse by rotorod test; type: toxicity, organism-based; settings: in vivo
[3] = system: Mus musculus; experiment: Toxicity in ip dosed NMRI mouse assessed as convulsions at 130 mg/kg, ip after 30 mins; type: organism-based; design: dose 130 mg/kg, route intraperitoneal; settings: in vivo, 0.5 h
Outline: (§1)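 Adult male NMRI mice were dosed ip. Whole-animal pharmacological observation was made at the stated mg/kg dose, recording tremors, convulsions, writhing, impaired gait or mortality. Timing was 30 min post-dose.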

[4] = system: Mus musculus; experiment: Antinociceptive activity in ip dosed NMRI mouse neuropathic pain model assessed as protection against formalin-induced nociceptive behaviour after 30 mins; type: functional; settings: 0.5 h
Outline: (§2)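 Formalin test in adult male NMRI mice used as a prescreen for pain attenuation, 30 min after ip administration. ED50 in mg/kg was derived where possible. Otherwise the percent protected after a single stated dose was reported.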

[5] = system: Mus musculus; experiment: Anticonvulsant activity in ip dosed NMRI mouse assessed as protection against maximal electroshock-induced seizure after 30 mins postdose; type: functional; settings: 0.5 h; for minimal effective dose: read-out: MED
Outline: (§3)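 Adult male NMRI mice given compound intraperitoneally; maximal electroshock seizure test run 30 min after dosing. Where a dose–response was run, ED50 in mg/kg was derived. Otherwise a minimal active dose was reported, or the percentage of mice protected at a single dose.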

[6] = system: Mus musculus; experiment: Toxicity in ip dosed NMRI mouse assessed as writhings at 130 mg/kg, ip after 30 mins; type: organism-based; design: dose 130 mg/kg, route intraperitoneal; settings: in vivo, 0.5 h; outline: as §1
[7] = system: Mus musculus; experiment: Anticonvulsant activity in ip dosed NMRI mouse assessed as protection against 6 Hz psychomotor seizure after 30 mins; type: functional; settings: 0.5 h
Outline: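 Adult male NMRI mice dosed ip. Psychomotor seizures were induced by 6 Hz stimulation at 44 mA, 30 min after administration. ED50 in mg/kg was derived where determinable, otherwise a minimal active dose was reported.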

[8] = system: Mus musculus; experiment: Anticonvulsant activity in ip dosed albino CF-1 mouse assessed as protection against maximal electroshock-induced seizure after 0.5 hrs; type: functional; settings: albino CF-1, ip
[9] = Neurotoxicity in ip dosed albino CF-1 mouse by horizontal screen test; type: toxicity, organism-based; settings: in vivo
[10] = system: Mus musculus; experiment: Toxicity in ip dosed NMRI mouse assessed as mortality at 105 mg/kg, ip after 30 mins; type: organism-based; design: dose 105 mg/kg, route intraperitoneal; settings: in vivo, 0.5 h
Outline: (§4)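 Adult male NMRI mice dosed intraperitoneally. Whole-animal pharmacological observation at the listed mg/kg dose, with convulsions and mortality recorded as signs. This was done alongside MES, 6 Hz (44 mA) psychomotor seizure, formalin and rotorod testing, which were read 30 min after ip dosing.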

[11] = system: Mus musculus; experiment: Toxicity in ip dosed NMRI mouse assessed as convulsions at 105 mg/kg, ip after 30 mins; type: organism-based; design: dose 105 mg/kg, route intraperitoneal; settings: in vivo, 0.5 h; outline: as §4
[12] = Neurotoxicity in ip dosed NMRI mouse after 30 mins by rotorod test; type: toxicity, organism-based; settings: in vivo
Outline: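 Neurological impairment was scored by rotorod in adult male NMRI mice 30 min after ip dosing. TD50 in mg/kg was derived where possible, otherwise the maximal tolerated dose was given.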

[13] = system: Mus musculus; experiment: Protective index, ratio of TD50 for NMRI mouse to ED50 for anticonvulsant activity in ip dosed NMRI mouse by maximal electroshock seizure test; type: functional
[14] = system: Mus musculus; experiment: Protective index, ratio of TD50 for NMRI mouse to ED50 for antinociceptive activity in ip dosed NMRI mouse neuropathic pain model; type: functional
[15] = Ratio of drug level in brain to plasma in mouse; type: ADME, organism-based; settings: brain and plasma, read-out: BPR
[16] = Neurotoxicity in ip dosed albino CF-1 mouse after 30 mins by rotorod test; type: toxicity, organism-based; settings: in vivo
[17] = system: Mus musculus; experiment: Antinociceptive activity in NMRI mouse neuropathic pain model assessed as protection against formalin-induced nociceptive behaviour at 90 mg/kg, ip after 30 mins; type: functional; settings: route intraperitoneal; outline: as §2
[18] = system: Mus musculus; experiment: Toxicity in ip dosed NMRI mouse assessed as tremors at 90 mg/kg, ip after 30 mins; type: organism-based; design: dose 90 mg/kg, route intraperitoneal; settings: in vivo, 0.5 h; outline: as §1
[19] = system: Mus musculus; experiment: Toxicity in ip dosed NMRI mouse assessed as mortality at 140 mg/kg, ip after 30 mins; type: organism-based; design: dose 140 mg/kg, route intraperitoneal; settings: in vivo, 0.5 h; outline: as §4
[20] = system: Mus musculus; experiment: Antinociceptive activity in NMRI mouse neuropathic pain model assessed as protection against formalin-induced nociceptive behaviour at 24 mg/kg, ip after 30 mins; type: functional; settings: route intraperitoneal; outline: as §2
[21] = system: Mus musculus; experiment: Toxicity in ip dosed NMRI mouse assessed as convulsions at 77 mg/kg, ip after 30 mins; type: organism-based; design: dose 77 mg/kg, route intraperitoneal; settings: in vivo, 0.5 h; outline: as §1
[22] = system: Mus musculus; experiment: Toxicity in ip dosed NMRI mouse assessed as convulsions at 160 mg/kg, ip after 30 mins; type: organism-based; design: dose 160 mg/kg, route intraperitoneal; settings: in vivo, 0.5 h; outline: as §1
[23] = system: Mus musculus; experiment: Toxicity in ip dosed NMRI mouse assessed as mortality at 110 mg/kg, ip after 30 mins; type: organism-based; design: dose 110 mg/kg, route intraperitoneal; settings: in vivo, 0.5 h; outline: as §4
[24] = system: Mus musculus; experiment: Toxicity in ip dosed NMRI mouse assessed as convulsions at 110 mg/kg, ip after 30 mins; type: organism-based; design: dose 110 mg/kg, route intraperitoneal; settings: in vivo, 0.5 h; outline: as §4
[25] = system: Mus musculus; experiment: Toxicity in ip dosed NMRI mouse assessed as tremors at 59 mg/kg, ip after 30 mins; type: organism-based; design: dose 59 mg/kg, route intraperitoneal; settings: in vivo, 0.5 h; outline: as §1
[26] = system: Mus musculus; experiment: Antinociceptive activity in NMRI mouse neuropathic pain model assessed as protection against formalin-induced nociceptive behaviour at 110 mg/kg, ip after 30 mins; type: functional; settings: route intraperitoneal; outline: as §2
[27] = system: Mus musculus; experiment: Toxicity in ip dosed NMRI mouse assessed as writhings at 59 mg/kg, ip after 30 mins; type: organism-based; design: dose 59 mg/kg, route intraperitoneal; settings: in vivo, 0.5 h; outline: as §1
[28] = system: Mus musculus; experiment: Toxicity in ip dosed NMRI mouse assessed as impaired gait at 100 mg/kg, ip after 30 mins; type: organism-based; design: dose 100 mg/kg, route intraperitoneal; settings: in vivo, 0.5 h; outline: as §1
[29] = system: Mus musculus; experiment: Anticonvulsant activity in NMRI mouse assessed as protection against maximal electroshock-induced seizure at 140 mg/kg, ip after 30 mins; type: functional; settings: route intraperitoneal; outline: as §3
[30] = system: Mus musculus; experiment: Toxicity in ip dosed NMRI mouse assessed as tremors at 100 mg/kg, ip after 30 mins; type: organism-based; design: dose 100 mg/kg, route intraperitoneal; settings: in vivo, 0.5 h; outline: as §1

CC(=O)NC(C(=O)NCc1ccccc1)c1ccc2ccccc2c1 (racemic)
ED50 [1]: > 300 mg/kg | TD50 [2]: > 300 mg/kg

NC(C(=O)NCc1ccccc1)c1ccc2ccccc2n1 (racemic)
Activity [3]: Toxic | ED50 [4]: 54 mg/kg | ED50 [5]: > 41 mg/kg | Activity [6]: Toxic | ED50 [7]: > 130 mg/kg

CC(=O)NC(C(=O)NCc1ccccc1)c1ccccc1 (racemic)
ED50 [8]: 32 mg/kg | TD50 [9]: > 40 mg/kg

NC(C(=O)NCc1ccccc1)c1nccc2ccccc12 (racemic)
ED50 [4]: 29 mg/kg | ED50 [5]: > 52 mg/kg | ED50 [7]: > 93 mg/kg

NC(C(=O)NCc1ccccc1)c1ccncc1 (racemic)
ED50 [4]: 67 mg/kg | minimal effective dose [5]: 210 mg/kg | ED50 [7]: > 120 mg/kg

NC(C(=O)NCc1ccccc1)c1cccc2ccccc12 (racemic)
ED50 [4]: > 33 mg/kg | Activity [10]: Toxic | Activity [11]: Toxic | ED50 [5]: > 69 mg/kg | ED50 [7]: > 59 mg/kg

NC(C(=O)NCc1ccccc1)c1cccnc1 (racemic)
ED50 [4]: 74 mg/kg | minimal effective dose [5]: 120 mg/kg | ED50 [7]: > 210 mg/kg

CC(=O)NC(C(=O)NCc1ccccc1)c1ccccn1 (racemic)
ED50 [8]: 11 mg/kg | TD50 [2]: 25 mg/kg

CCC1(c2ccccc2)C(=O)NC(=O)NC1=O [PHENOBARBITAL]
ED50 [5]: 22 mg/kg

NC(C(=O)NCc1ccccc1)c1cc2ccccc2s1 (racemic)
ED50 [4]: 66 mg/kg | ED50 [5]: 120 mg/kg | ED50 [7]: > 170 mg/kg

NC(C(=O)NCc1ccccc1)c1nccs1 (racemic)
ED50 [4]: 45 mg/kg | ED50 [5]: 67 mg/kg | MTD at 0.5 h [12]: 140 mg/kg | Ratio TD50/ED50 [13]: <2.1 | Ratio TD50/ED50 [14]: <3.1 | ED50 [7]: > 140 mg/kg

NC(C(=O)NCc1ccccc1)c1ccccn1 (racemic)
Kp [15]: 2.7 | ED50 [4]: 33 mg/kg | minimal effective dose [5]: 100 mg/kg | MTD at 0.5 h [12]: 180 mg/kg | ED50 [7]: > 100 mg/kg

CC(=O)NC(C(=O)NCc1ccccc1)c1ccco1 (racemic)
ED50 [8]: 10 mg/kg | TD50 at 0.5 h [16]: 40 mg/kg

CC(=O)NC(C(=O)NCc1ccccc1)c1cc2ccccc2o1 (racemic)
ED50 [1]: 100 mg/kg | TD50 [2]: 100 mg/kg

COC[C@@H](NC(C)=O)C(=O)NCc1ccccc1 [LACOSAMIDE]
ED50 [4]: 15 mg/kg | ED50 [5]: 3.3 mg/kg | Ratio TD50/ED50 [13]: 5.8 | Ratio TD50/ED50 [14]: 1.3 | ED50 [7]: 10 mg/kg

CC(=O)NC(C(=O)NCc1ccccc1)c1nccs1 (racemic)
ED50 [8]: 12 mg/kg | TD50 at 0.5 h [16]: 69 mg/kg

NC(C(=O)NCc1ccccc1)c1cc2ccccc2o1 (racemic)
Activity [17]: 31% | ED50 [5]: 90 mg/kg | Activity [18]: Toxic | ED50 [7]: > 120 mg/kg

NC(C(=O)NCc1ccccc1)c1ccccc1 (racemic)
Activity [19]: Toxic | Activity [20]: 37% | ED50 [5]: > 30 mg/kg | TD50 at 0.5 h [12]: 51 mg/kg | Ratio TD50/ED50 [13]: >1.7 | Ratio TD50/ED50 [14]: >1.2 | Activity [21]: Toxic | ED50 [7]: > 43 mg/kg

NC(C(=O)NCc1ccccc1)c1cccs1 (racemic)
ED50 [4]: 48 mg/kg | minimal effective dose [5]: 68 mg/kg | MTD at 0.5 h [12]: 51 mg/kg | Ratio TD50/ED50 [13]: <0.8 | Activity [22]: Toxic | Ratio TD50/ED50 [14]: <1.1 | ED50 [7]: > 91 mg/kg

CC(=O)NC(C(=O)NCc1ccccc1)c1cnccn1 (racemic)
ED50 [8]: 15 mg/kg | TD50 at 0.5 h [16]: 58 mg/kg

CC(=O)NC(C(=O)NCc1ccccc1)c1ccc(C)o1 (racemic)
ED50 [8]: 19 mg/kg | TD50 at 0.5 h [16]: 75 mg/kg

NC(C(=O)NCc1ccccc1)c1cnc2ccccc2n1 (racemic)
ED50 [4]: 42 mg/kg | ED50 [5]: > 120 mg/kg | ED50 [7]: > 120 mg/kg

NC(C(=O)NCc1ccccc1)c1ccc2ccccc2c1 (racemic)
ED50 [4]: < 110 mg/kg | Activity [23]: Toxic | Activity [24]: Toxic | ED50 [5]: 45 mg/kg | TD50 at 0.5 h [12]: 110 mg/kg | Activity [25]: Toxic | Ratio TD50/ED50 [13]: <2.4 | Activity [26]: 100% | Activity [27]: Toxic | ED50 [7]: > 110 mg/kg

CC(=O)NC(C(=O)NCc1ccccc1)c1cc2ccccc2s1 (racemic)
ED50 [1]: 100 mg/kg | TD50 [2]: 100 mg/kg

NC(C(=O)NCc1ccccc1)c1cnccn1 (racemic)
ED50 [4]: > 160 mg/kg | ED50 [5]: 85 mg/kg | TD50 at 0.5 h [12]: > 160 mg/kg | Ratio TD50/ED50 [13]: >1.9 | Ratio TD50/ED50 [14]: >1 | minimal effective dose ([7]; read-out: MED): 28 mg/kg

CCCC(CCC)C(=O)[O-].[Na+] [VALPROATE SODIUM]
ED50 [5]: 270 mg/kg

NC(C(=O)NCc1ccccc1)c1ccco1 (racemic)
ED50 [4]: 29 mg/kg | ED50 [5]: 85 mg/kg | TD50 at 0.5 h [12]: > 150 mg/kg | Ratio TD50/ED50 [13]: >1.8 | Ratio TD50/ED50 [14]: >5.1 | ED50 [7]: > 150 mg/kg

CC(=O)NC(C(=O)NCc1ccccc1)c1cccs1 (racemic)
ED50 [8]: 45 mg/kg | TD50 [2]: 30 mg/kg

Cc1ccc(C(N)C(=O)NCc2ccccc2)o1 (racemic)
Activity [28]: Toxic | ED50 [4]: > 78 mg/kg | minimal effective dose [5]: 100 mg/kg | Activity [29]: 100% | Activity [30]: Toxic | ED50 [7]: > 140 mg/kg
